From PubChem BioAssay
A selection: hits, their analogues and other compounds. The true share with any hit is near 2.1%.
EBI2 block: EBI2 (human) antagonism; P32249; EBI2 beta-arrestin recruitment, luminescence, 7a,25-OHC stimulated; inhibition, % at 5 µM; hit rate 0.81% among 360,000; AID 651636; in the data active means inhibition above about 38%;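 further: enzyme fragment complementation signal reports receptor beta-arrestin coupling in cells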
HTR2A ag: activates the mouse 5-HT2A serotonin receptor. P35363. CHO-K1 mHTR2A beta-arrestin complementation, luminescence; percent of 30 µM serotonin response. activation, % at 7.6 µM. hit rate 0.66% among 360,000;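 active means activation above a run cutoff, the mean activation of all tested compounds plus 3 SD, cut at about 14% in these data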
CCR6 antagonist: blocks CCL20-driven beta-arrestin recruitment at human CCR6 | CHO-K1 CCR6 PathHunter beta-arrestin, luminescence, CCL20-stimulated | inhibition, % at 20 µM | hit rate 0.49% among 340,000;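 active means compounds whose inhibition of the agonist-driven luminescence signal at 20 µM reaches about 50%, limit read from the data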;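 further: cells stimulated with CCL20 at 14 nM final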
APJ agonist: activates the human apelin receptor APJ. P35414. CHO-K1 APJ PathHunter beta-arrestin, luminescence; 0% DMSO wells, 100% apelin. activation, % at 20 µM. hit rate 0.11% among 330,000. AID 2520;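 active means activation more than six SD over the plate average, tested at 20 µM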
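Assay system: CHO-K1 APJ beta-arrestin complementation cell line / Compound: single test compound dose, 20 µM final, 1% DMSO / Times: overnight seeding, 90 min compound at 25 °C, 1 h detection / Technique: beta-gal luminescence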
APJ antagonist: blocks the human apelin receptor APJ | P35414 | CHO-K1 APJ beta-arrestin complementation, luminescence | inhibition, % at 20 µM | hit rate 0.32% among 330,000;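 active means inhibition above about 40% at 20 µM, limit read from the data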;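 further: cells challenged with 10 nM apelin-13 agonist together with compound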
CXCR6 block: inhibitors of human CXCR6 receptor. AID 602244. O00574. inhibition, % at 20 µM. hit rate 0.36% among 360,000. CHO-K1 PathHunter CXCR6 beta-arrestin, luminescence; in the data active means inhibition above about 34%, passing the limit was not always enough;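 further: antagonist mode with CXCL16 agonist at 10 nM final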
OPRM1 ag: counter-screen for mouse HTR2A agonists: human mu opioid receptor agonists; AID 624380; U2OS OPRM1 beta-arrestin PathHunter, luminescence; DMSO 0%, DAMGO 9.3 µM 100%; activation, % at 9.3 µM; shares compounds with HTR2A ag; hit rate 5.3% among 2,300;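 active means mean activation above the mean of DMSO-only wells plus 3 SD, cut at about 0.5% in these data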
Target sequence (P35372 whole entry, looked up): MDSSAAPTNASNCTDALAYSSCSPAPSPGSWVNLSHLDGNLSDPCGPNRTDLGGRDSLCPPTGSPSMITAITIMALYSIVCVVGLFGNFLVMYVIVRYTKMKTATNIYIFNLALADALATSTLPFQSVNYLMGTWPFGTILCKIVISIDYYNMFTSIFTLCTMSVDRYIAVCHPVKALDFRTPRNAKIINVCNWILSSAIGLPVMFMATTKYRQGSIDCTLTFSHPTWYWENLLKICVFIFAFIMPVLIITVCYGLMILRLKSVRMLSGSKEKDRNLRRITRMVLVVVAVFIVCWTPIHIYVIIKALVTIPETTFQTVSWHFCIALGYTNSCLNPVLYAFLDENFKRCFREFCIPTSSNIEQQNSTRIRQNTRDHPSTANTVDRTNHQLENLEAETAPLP
m5-HT2A ag conf: mouse HTR2A agonism confirmed; activation, % at 7.6 µM; shares compounds with HTR2A ag; AID 624381; hit rate 19% among 2,300; CHO-K1 PathHunter beta-arrestin recruitment, luminescence; DMSO 0%, 30 µM serotonin 100%;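 active means mean activation across triplicates above the hit threshold derived in the original primary screen, cut at about 15% in these data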
Hits are given with their value; . = inactive; / = no result shown.

SMILES | EBI2 block | HTR2A ag | CCR6 antagonist | APJ agonist | APJ antagonist | CXCR6 block | OPRM1 ag | m5-HT2A ag conf
COc1cc(NC(=O)Nc2nc(C(N)Cc3ccc(C(F)(F)F)cc3)cs2)cc(OC)c1OC (configuration not stated) | . | 42 | / | / | / | . | . | 29
O=C(CSc1nnc2ccc(-c3ccco3)nn12)Nc1ccccc1F | . | . | . | . | . | . | / | /
Cc1cc(C)cc(-n2c(C)cc(/C=C3\C(=N)N4N=C(CC(C)C)SC4=NC3=O)c2C)c1 | . | 18 | . | . | . | . | . | .
Cc1ccc(NC(=O)NC(=O)COC(=O)c2ccc(O)cc2O)c(C)c1 | . | 15 | / | / | / | . | . | .
CC(=NC1CC1)c1c(-c2ccccc2)[nH]n(-c2nc3ccccc3s2)c1=O | . | 15 | . | . | . | . | . | .
Cc1ccc(C)c(NC(=O)CCN2CCOCC2)c1 | . | 20 | . | . | . | . | . | .
CC[C@@H]1C=C(C(=O)O)[C@H](c2ccc(Cl)cc2)N1S(=O)(=O)c1ccc(C)cc1 | . | 17 | . | . | . | . | . | .
CCOC(=O)N1CCN(C(=O)c2cccn3c(=O)c4cc(Cl)ccc4nc23)CC1 | . | . | . | . | . | . | / | /
O=S(=O)(NCc1ccc(F)cc1)c1cc(Br)ccc1Br | . | 18.1 | . | . | . | . | . | .
CCn1c(=S)[nH]c2c(=O)n(C)c(=O)n(C)c21 | . | 17 | . | / | / | . | . | .
Cc1cc(-c2cc(-c3ccc(Cl)cc3)on2)nc(NC2CCCC2)n1 | . | . | . | . | . | . | / | /
Cc1[nH]c2ccccc2c1C(=O)C(=O)NCCc1c[nH]c2ccccc12 | . | 15 | . | . | . | . | . | .
Cc1c(NC(=O)c2ccc(N3CCCC3)c([N+](=O)[O-])c2)cccc1-c1nc2ccccc2s1 | . | . | . | . | . | . | / | /
Cn1cc(/C=N/n2cnc3sc4c(c3c2=O)CCCC4)c2ccccc21 | . | . | . | . | . | . | / | /
Cc1cc(Cl)ccc1OCC(=O)OCC(=O)NC1CCCC1 | . | 16 | . | . | . | . | 0.5 | .
CC(C)(C)c1csc(NC(=O)c2c(F)c(F)c(F)c(F)c2F)n1 | . | 17 | . | . | . | . | . | 15
COc1cccc(CN2CCN(C(=S)NCc3ccc(Cl)cc3)CC2)c1 | . | 29.2 | . | . | . | . | 0.8 | 24.6
O=C(C[n+]1cc(-c2ccccc2)n2c1CCC2)Nc1nc(-c2ccc(F)cc2)cs1 | . | 21 | . | . | . | . | . | 51
Cc1ccc(-n2nc3c(=O)n(CCCC(=O)NCCN4CCN(C)CC4)nc(C)c3c2C)cc1 | . | 21.4 | . | . | . | . | . | .
S=C(NNC(=S)Nc1ccc(Cl)cc1)NNc1ccccc1 | . | . | / | / | / | . | / | /
Cc1cc(-c2cccs2)c2c(n1)sc1c(=O)[nH]c(=O)[nH]c12 | . | 17 | . | . | . | . | . | .
COc1ccccc1CNCC(=O)Nc1ccccc1-n1cccc1 | . | 16 | . | . | . | . | . | .
FC(F)(F)c1cccc(NC(=S)Nc2ccc(Cl)c(Cl)c2)c1 | . | . | . | . | . | . | / | /
O=C(CCCC(=O)N(CC(=O)NC1CCCCC1)CC1CCCO1)Nc1ccccn1 (configuration not stated) | . | . | . | . | . | . | / | /
NCCc1ccc(O)c(O)c1 | . | 42 | . | . | . | . | . | 140
SMILES | EBI2 block | HTR2A ag | CCR6 antagonist | APJ agonist | APJ antagonist | CXCR6 block | OPRM1 ag | m5-HT2A ag conf
COc1ccc(NC(=O)c2sc3nc(N4CCCC4)c4c(c3c2N)CC(C)(C)OC4)cc1 | . | . | . | . | . | . | / | /
COc1cc(OC)c(NC(=O)c2cncn2-c2ccc(F)cc2)cc1Cl | . | 15 | . | . | . | . | . | .
CC(=O)OCCCCON1C(=O)c2ccccc2C1=O | . | . | . | . | . | . | / | /
CC(C)C(=O)Nc1c2c(nn1-c1ccc(F)cc1)CSC2 | . | 16 | . | . | . | . | . | .
COc1ccc(S(=O)(=O)Cc2ccc(C(=O)N3CCOCC3)o2)cc1 | . | 17 | . | . | . | . | . | .
O=C(O)c1nn(CC(=O)N2CCCCCC2)c(=O)c2ccccc12 | . | . | . | . | . | . | / | /
COc1ccc(OC)c(NC(=O)C2CCCN2C(=O)NC2CCCCC2)c1 (configuration not stated) | . | . | . | . | . | . | / | /
O=Cc1ccc(N2Cc3ccccc3C2)cc1 | . | . | . | . | . | . | / | /
CC(C)(C)NC(=O)C(c1c[nH]c2ccccc12)N(C(=O)Cn1nnc(-c2ccc(F)cc2)n1)c1cccc(O)c1 (configuration not stated) | . | . | . | . | . | . | / | /
NC(=NCc1ccc2c(c1)OCO2)NC(=O)c1ccccc1 | . | . | . | . | . | . | / | /
NC(=S)Nc1ncc(C(F)(F)F)cc1Cl | . | . | . | . | . | . | / | /
CC(C)Oc1cccc(C(=O)NC(=S)Nc2cccc(C(F)(F)F)c2)c1 | . | . | / | . | . | . | / | /
CCCCCCSc1cc(C)nc2ncnn12 | . | 21 | . | . | . | . | . | .
CCCC(=O)Nc1cc(C)c(NC(=O)c2cccs2)cn1 | . | . | . | . | . | . | / | /
CCCCCC(=O)Nc1cccc(C2=NOC3(C2)C[C@H](C(N)=O)N(C(=O)COc2ccc(Cl)cc2)C3)c1 (some centres not stated) | . | 22 | . | . | . | . | . | .
c1ccc(OCCN2CCNCC2)cc1 | . | . | . | / | / | . | / | /
COCCCn1c(=O)/c(=C\c2ccccc2OC(C)C)s/c1=C(/C#N)C(=O)Nc1ccc(C(=O)O)cc1 | . | . | . | . | . | . | / | /
CCSc1ccc([C@@H]2[C@H]3C(=O)N(C)C(=O)[C@H]3[C@]3(C(=O)OC)CCCCN23)cc1 | . | 17 | . | . | . | . | . | .
O=C(c1cccs1)N1CCN(Cc2ccccc2)CC1 | . | 28 | . | . | . | . | . | 93
COc1ccc(C)cc1NC(=O)CCN1CCN(c2ccccc2F)CC1 | . | 18 | . | . | . | . | . | 57
